# From ChEMBL document CHEMBL5058577, “EUbOPEN Chemogenomics Library 2 (Multiplex)” (2022)
# System: HEK-293T
# Experiment: Multiplex assay against HEK293T
# Assay type: toxicity, cell-based
# Conditions: human
# How it was run: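 At seeding, live cells were stained with Hoechst33342, BioTracker Green Microtubule Cytoskeleton Dye, MitoTracker Red and Annexin V Alexa Fluor 680. After compound addition they were imaged on a CQ1 microscope at 37°C and 5% CO2, and CellPathfinder machine-learning gating sorted them into Hoechst high-intensity objects or normal cells, with normal cells further split into healthy, pyknosed or fragmented nuclei and pyknosed cells into mitotic or apoptotic. Tubulin, mitochondrial-mass and membrane-permeability phenotypes are given as per cents of cells with healthy nuclei.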
# [1] = 12 h, 1 µM, compound concentration 1 uM, replicate 1
# [2] = 12 h, 1 µM, compound concentration 1 uM, replicate 2
# [3] = 12 h, 10 µM, compound concentration 10 uM, replicate 1
# [4] = 12 h, 10 µM, compound concentration 10 uM, replicate 2
# [5] = 24 h, 1 µM, compound concentration 1 uM, replicate 1
# [6] = 24 h, 1 µM, compound concentration 1 uM, replicate 2
# [7] = 24 h, 10 µM, compound concentration 10 uM, replicate 1
# [8] = 24 h, 10 µM, compound concentration 10 uM, replicate 2
# [9] = 48 h, 1 µM, compound concentration 1 uM, replicate 1
# [10] = 48 h, 1 µM, compound concentration 1 uM, replicate 2
# [11] = 48 h, 10 µM, compound concentration 10 uM, replicate 1
# [12] = 48 h, 10 µM, compound concentration 10 uM, replicate 2
smiles,measurement,setting,value
CC[C@H]1OC(=O)[C@H](C)[C@@H](O[C@H]2C[C@@](C)(OC)[C@@H](O)[C@H](C)O2)[C@H](C)[C@@H](O[C@@H]2O[C@H](C)C[C@H](N(C)C)[C@H]2O)[C@@]2(C)CC(C)=C(O2)[C@H](C)[C@@H](O)[C@]1(C)O,Population Apoptotic (%),[1],35%
same,Population Fragmented Nuclei (%),[1],8%
same,Population Healthy Nuclei (%),[1],74%
same,Population Hoechst High Intensity Objects (%),[1],6%
same,Population Membrane Permeable-Phenotype (%),[1],0%
same,Population Mitochondria Different-Phenotype (%),[1],56%
same,Population Mitotic Cells (%),[1],64%
same,Population Normal (%),[1],93%
same,Population Pyknosed Nuclei (%),[1],17%
same,Population Tubulin-Different-Phenotype (%),[1],41%
same,Total Cell Count,[1],367
same,Population Apoptotic (%),[2],45%
same,Population Fragmented Nuclei (%),[2],3%
same,Population Healthy Nuclei (%),[2],84%
same,Population Hoechst High Intensity Objects (%),[2],7%
same,Population Mitochondria Different-Phenotype (%),[2],72%
same,Population Mitotic Cells (%),[2],54%
same,Population Normal (%),[2],92%
same,Population Pyknosed Nuclei (%),[2],11%
same,Population Tubulin-Different-Phenotype (%),[2],27%
same,Total Cell Count,[2],300
same,Population Apoptotic (%),[3],55%
same,Population Fragmented Nuclei (%),[3],8%
same,Population Healthy Nuclei (%),[3],71%
same,Population Hoechst High Intensity Objects (%),[3],13%
same,Population Membrane Permeable-Phenotype (%),[3],0%
same,Population Mitochondria Different-Phenotype (%),[3],87%
same,Population Mitotic Cells (%),[3],44%
same,Population Normal (%),[3],86%
same,Population Pyknosed Nuclei (%),[3],19%
same,Population Tubulin-Different-Phenotype (%),[3],76%
same,Total Cell Count,[3],383
same,Population Apoptotic (%),[4],56%
same,Population Fragmented Nuclei (%),[4],11%
same,Population Healthy Nuclei (%),[4],72%
same,Population Hoechst High Intensity Objects (%),[4],10%
same,Population Mitochondria Different-Phenotype (%),[4],91%
same,Population Mitotic Cells (%),[4],43%
same,Population Normal (%),[4],89%
same,Population Pyknosed Nuclei (%),[4],16%
same,Population Tubulin-Different-Phenotype (%),[4],77%
same,Total Cell Count,[4],217
same,Population Apoptotic (%),[5],20%
same,Population Fragmented Nuclei (%),[5],8%
same,Population Healthy Nuclei (%),[5],78%
same,Population Hoechst High Intensity Objects (%),[5],3%
same,Population Membrane Permeable-Phenotype (%),[5],0%
same,Population Mitochondria Different-Phenotype (%),[5],35%
same,Population Mitotic Cells (%),[5],79%
same,Population Normal (%),[5],96%
same,Population Pyknosed Nuclei (%),[5],13%
same,Population Tubulin-Different-Phenotype (%),[5],24%
same,Total Cell Count,[5],493
same,Population Apoptotic (%),[6],35%
same,Population Hoechst High Intensity Objects (%),[6],6%
same,Population Mitochondria Different-Phenotype (%),[6],49%
same,Population Mitotic Cells (%),[6],64%
same,Population Normal (%),[6],93%
same,Population Pyknosed Nuclei (%),[6],12%
same,Population Tubulin-Different-Phenotype (%),[6],22%
same,Total Cell Count,[6],371
same,Population Apoptotic (%),[7],42%
same,Population Fragmented Nuclei (%),[7],9%
same,Population Healthy Nuclei (%),[7],75%
same,Population Hoechst High Intensity Objects (%),[7],11%
same,Population Membrane Permeable-Phenotype (%),[7],0%
same,Population Mitochondria Different-Phenotype (%),[7],74%
same,Population Mitotic Cells (%),[7],57%
same,Population Normal (%),[7],88%
same,Population Pyknosed Nuclei (%),[7],15%
same,Population Tubulin-Different-Phenotype (%),[7],75%
same,Total Cell Count,[7],499
same,Population Apoptotic (%),[8],70%
same,Population Fragmented Nuclei (%),[8],10%
same,Population Healthy Nuclei (%),[8],71%
same,Population Hoechst High Intensity Objects (%),[8],10%
same,Population Mitochondria Different-Phenotype (%),[8],87%
same,Population Mitotic Cells (%),[8],29%
same,Population Normal (%),[8],89%
same,Population Pyknosed Nuclei (%),[8],18%
same,Population Tubulin-Different-Phenotype (%),[8],80%
same,Total Cell Count,[8],254
same,Population Apoptotic (%),[9],30%
same,Population Fragmented Nuclei (%),[9],12%
same,Population Healthy Nuclei (%),[9],76%
same,Population Hoechst High Intensity Objects (%),[9],8%
same,Population Membrane Permeable-Phenotype (%),[9],0%
same,Population Mitochondria Different-Phenotype (%),[9],28%
same,Population Mitotic Cells (%),[9],69%
same,Population Normal (%),[9],91%
same,Population Pyknosed Nuclei (%),[9],11%
same,Population Tubulin-Different-Phenotype (%),[9],21%
same,Total Cell Count,[9],718
same,Population Apoptotic (%),[10],21%
same,Population Healthy Nuclei (%),[10],78%
same,Population Hoechst High Intensity Objects (%),[10],6%
same,Population Mitochondria Different-Phenotype (%),[10],34%
same,Population Mitotic Cells (%),[10],78%
same,Population Normal (%),[10],93%
same,Population Pyknosed Nuclei (%),[10],9%
same,Population Tubulin-Different-Phenotype (%),[10],20%
same,Total Cell Count,[10],584
same,Population Apoptotic (%),[11],50%
same,Population Fragmented Nuclei (%),[11],12%
same,Population Healthy Nuclei (%),[11],74%
same,Population Hoechst High Intensity Objects (%),[11],10%
same,Population Membrane Permeable-Phenotype (%),[11],1%
same,Population Mitochondria Different-Phenotype (%),[11],61%
same,Population Mitotic Cells (%),[11],50%
same,Population Normal (%),[11],89%
same,Population Pyknosed Nuclei (%),[11],12%
same,Population Tubulin-Different-Phenotype (%),[11],56%
same,Total Cell Count,[11],671
same,Population Apoptotic (%),[12],53%
same,Population Healthy Nuclei (%),[12],75%
same,Population Hoechst High Intensity Objects (%),[12],12%
same,Population Membrane Permeable-Phenotype (%),[12],0%
same,Population Mitochondria Different-Phenotype (%),[12],84%
same,Population Mitotic Cells (%),[12],46%
same,Population Normal (%),[12],87%
same,Population Pyknosed Nuclei (%),[12],11%
same,Population Tubulin-Different-Phenotype (%),[12],73%
same,Total Cell Count,[12],300
CN1CCN(c2nc3cc(C(F)(F)F)ccc3n3cccc23)CC1.O=C(O)/C=C\C(=O)O.O=C(O)/C=C\C(=O)O,Population Apoptotic (%),[1],37%
same,Population Fragmented Nuclei (%),[1],5%
same,Population Healthy Nuclei (%),[1],80%
same,Population Hoechst High Intensity Objects (%),[1],10%
same,Population Membrane Permeable-Phenotype (%),[1],0%
same,Population Mitochondria Different-Phenotype (%),[1],48%
same,Population Mitotic Cells (%),[1],62%
same,Population Normal (%),[1],89%
same,Population Pyknosed Nuclei (%),[1],13%
same,Population Tubulin-Different-Phenotype (%),[1],33%
same,Total Cell Count,[1],438
same,Population Apoptotic (%),[2],53%
same,Population Fragmented Nuclei (%),[2],8%
same,Population Healthy Nuclei (%),[2],77%
same,Population Hoechst High Intensity Objects (%),[2],5%
same,Population Mitochondria Different-Phenotype (%),[2],76%
same,Population Mitotic Cells (%),[2],46%
same,Population Normal (%),[2],94%
same,Population Pyknosed Nuclei (%),[2],14%
same,Population Tubulin-Different-Phenotype (%),[2],35%
same,Total Cell Count,[2],332
same,Population Apoptotic (%),[3],68%
same,Population Fragmented Nuclei (%),[3],7%
same,Population Healthy Nuclei (%),[3],76%
same,Population Hoechst High Intensity Objects (%),[3],14%
same,Population Membrane Permeable-Phenotype (%),[3],0%
same,Population Mitochondria Different-Phenotype (%),[3],73%
same,Population Mitotic Cells (%),[3],31%
same,Population Normal (%),[3],85%
same,Population Pyknosed Nuclei (%),[3],15%
same,Population Tubulin-Different-Phenotype (%),[3],64%
same,Total Cell Count,[3],396
same,Population Apoptotic (%),[4],64%
same,Population Fragmented Nuclei (%),[4],5%
same,Population Hoechst High Intensity Objects (%),[4],9%
same,Population Mitochondria Different-Phenotype (%),[4],89%
same,Population Mitotic Cells (%),[4],35%
same,Population Normal (%),[4],90%
same,Population Pyknosed Nuclei (%),[4],18%
same,Population Tubulin-Different-Phenotype (%),[4],66%
same,Total Cell Count,[4],286
same,Population Apoptotic (%),[5],33%
same,Population Fragmented Nuclei (%),[5],9%
same,Population Healthy Nuclei (%),[5],81%
same,Population Hoechst High Intensity Objects (%),[5],6%
same,Population Membrane Permeable-Phenotype (%),[5],1%
same,Population Mitochondria Different-Phenotype (%),[5],30%
same,Population Mitotic Cells (%),[5],66%
same,Population Normal (%),[5],93%
same,Population Pyknosed Nuclei (%),[5],9%
same,Population Tubulin-Different-Phenotype (%),[5],24%
same,Total Cell Count,[5],557
same,Population Apoptotic (%),[6],54%
same,Population Fragmented Nuclei (%),[6],6%
same,Population Healthy Nuclei (%),[6],83%
same,Population Membrane Permeable-Phenotype (%),[6],0%
same,Population Mitochondria Different-Phenotype (%),[6],50%
same,Population Mitotic Cells (%),[6],45%
same,Population Pyknosed Nuclei (%),[6],10%
same,Population Tubulin-Different-Phenotype (%),[6],25%
same,Total Cell Count,[6],390
same,Population Apoptotic (%),[7],41%
same,Population Fragmented Nuclei (%),[7],8%
same,Population Healthy Nuclei (%),[7],77%
same,Population Hoechst High Intensity Objects (%),[7],9%
same,Population Membrane Permeable-Phenotype (%),[7],0%
same,Population Mitochondria Different-Phenotype (%),[7],65%
same,Population Mitotic Cells (%),[7],58%
same,Population Normal (%),[7],90%
same,Population Pyknosed Nuclei (%),[7],13%
same,Population Tubulin-Different-Phenotype (%),[7],62%
same,Total Cell Count,[7],490
same,Population Apoptotic (%),[8],63%
same,Population Fragmented Nuclei (%),[8],10%
same,Population Healthy Nuclei (%),[8],78%
same,Population Hoechst High Intensity Objects (%),[8],7%
same,Population Mitochondria Different-Phenotype (%),[8],79%
same,Population Mitotic Cells (%),[8],36%
same,Population Normal (%),[8],92%
same,Population Pyknosed Nuclei (%),[8],10%
same,Population Tubulin-Different-Phenotype (%),[8],58%
same,Total Cell Count,[8],378
same,Population Apoptotic (%),[9],20%
same,Population Fragmented Nuclei (%),[9],13%
same,Population Healthy Nuclei (%),[9],78%
same,Population Hoechst High Intensity Objects (%),[9],3%
same,Population Membrane Permeable-Phenotype (%),[9],2%
same,Population Mitochondria Different-Phenotype (%),[9],17%
same,Population Mitotic Cells (%),[9],79%
same,Population Normal (%),[9],96%
same,Population Pyknosed Nuclei (%),[9],7%
same,Population Tubulin-Different-Phenotype (%),[9],17%
same,Total Cell Count,[9],915
same,Population Apoptotic (%),[10],37%
same,Population Healthy Nuclei (%),[10],79%
same,Population Hoechst High Intensity Objects (%),[10],5%
same,Population Membrane Permeable-Phenotype (%),[10],0%
same,Population Mitochondria Different-Phenotype (%),[10],42%
same,Population Mitotic Cells (%),[10],62%
same,Population Normal (%),[10],94%
same,Population Tubulin-Different-Phenotype (%),[10],21%
same,Total Cell Count,[10],535
same,Population Apoptotic (%),[11],50%
same,Population Fragmented Nuclei (%),[11],15%
same,Population Healthy Nuclei (%),[11],75%
same,Population Hoechst High Intensity Objects (%),[11],10%
same,Population Membrane Permeable-Phenotype (%),[11],2%
same,Population Mitochondria Different-Phenotype (%),[11],41%
same,Population Mitotic Cells (%),[11],50%
same,Population Normal (%),[11],89%
same,Population Pyknosed Nuclei (%),[11],8%
same,Population Tubulin-Different-Phenotype (%),[11],44%
same,Total Cell Count,[11],672
same,Population Apoptotic (%),[12],52%
same,Population Fragmented Nuclei (%),[12],11%
same,Population Healthy Nuclei (%),[12],77%
same,Population Hoechst High Intensity Objects (%),[12],12%
same,Population Membrane Permeable-Phenotype (%),[12],0%
same,Population Mitochondria Different-Phenotype (%),[12],65%
same,Population Mitotic Cells (%),[12],47%
same,Population Normal (%),[12],87%
same,Population Pyknosed Nuclei (%),[12],10%
same,Population Tubulin-Different-Phenotype (%),[12],56%
same,Total Cell Count,[12],472
